# Assay outcomes: PubChem, several laboratories
# Compounds with a hit are over-represented: about 2% of the library has one in this group of screens.
# Rev-erbA mod = Rev-erb alpha (human) modulation | actives 0.79% (n = 370,000) | AID 1259318 | Rev-erbα–FITC-DNA binding, fluorescence polarization, 90 min | activity, % at 10 µM | P20393;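 active = activity above about 14%, limit read from the data; passing the limit was not always enough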;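 note: 0% = DMSO wells with 35 nM protein and 100% = DMSO wells with 750 nM protein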
# Neddyl block = cullin neddylation inhibition; P61081+Q13564; TR-FRET cullin neddylation, biochemical; calls only at 25 µM; actives 0.58% (n = 360,000); AID 651699; in the data active = inhibition above about 36%
# Target sequence (P61081 whole entry, looked up): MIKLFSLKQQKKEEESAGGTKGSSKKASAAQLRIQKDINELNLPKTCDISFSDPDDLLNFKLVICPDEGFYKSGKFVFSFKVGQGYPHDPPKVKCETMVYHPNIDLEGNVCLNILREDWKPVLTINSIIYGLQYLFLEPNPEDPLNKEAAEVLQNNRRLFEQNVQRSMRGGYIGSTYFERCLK
# Target sequence (Q13564 whole entry, looked up): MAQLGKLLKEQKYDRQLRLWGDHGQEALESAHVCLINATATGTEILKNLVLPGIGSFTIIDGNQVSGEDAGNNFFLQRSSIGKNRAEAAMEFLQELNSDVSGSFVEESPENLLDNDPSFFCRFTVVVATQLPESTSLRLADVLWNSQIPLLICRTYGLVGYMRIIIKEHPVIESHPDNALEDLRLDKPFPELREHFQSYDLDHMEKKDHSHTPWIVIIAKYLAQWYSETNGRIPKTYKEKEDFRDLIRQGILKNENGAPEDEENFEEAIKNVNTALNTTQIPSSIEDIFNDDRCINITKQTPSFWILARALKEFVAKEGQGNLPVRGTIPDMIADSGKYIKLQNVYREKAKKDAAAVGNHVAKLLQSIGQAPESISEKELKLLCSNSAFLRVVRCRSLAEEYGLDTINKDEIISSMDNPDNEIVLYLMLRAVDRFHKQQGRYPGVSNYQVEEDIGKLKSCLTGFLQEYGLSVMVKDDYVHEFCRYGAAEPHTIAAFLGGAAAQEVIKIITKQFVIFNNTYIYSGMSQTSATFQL
# NR2E3 ag-1 = human photoreceptor-specific nuclear receptor agonism | actives 0.35% (n = 360,000) | inhibition of corepressor binding, % at 3.98 µM | CHO-S Gal4-NCOR/VP16-NR2E3 two-hybrid, luciferase;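 active = inhibition above the mean of all tested compounds plus 3 SD, cut at about 70% in these data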;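 note: 0% = DMSO with NR2E3 transfected cells and 100% = cells lacking NR2E3 construct; higher means lower luciferase signal from less NR2E3 corepressor binding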
# NR2E3 ag-2 = agonists of human nuclear receptor NR2E3 | GST-NR2E3/biotin-RetCOR TR-FRET, 1536-well | inhibition of corepressor binding, % at 4.78 µM | AID 2300 | Q9Y5X4 | actives 0.12% (n = 320,000);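 active = percent inhibition above the cutoff of mean plus 3 SD of all tested compounds, set per screening campaign, cut at about 20% in these data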;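 note: 0% = DMSO wells and 100% = biotin wells as full block of FRET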
#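 System: GST-tagged NR2E3 plus biotinylated RetCOR corepressor; Amount: 1.35 nM GST-tagged NR2E3 final; Dosing: single nominal compound dose of 4.8 µM; Schedule: 5 h incubation at 4 °C; Technique: TR-FRET with europium anti-GST and streptavidin-D2, 340 nm excitation; Controls: biotin wells as high control, 0.6% DMSO wells as low control.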
# PG9 binder = PG9 antibody binding by small molecule | TR-FRET gp120-PG9 antibody binding | inhibition, % at 6.7 µM | actives 0.43% (n = 360,000) | AID 624416; in the data active = inhibition above about 8.5%
# NR2E3 ag confirm = NR2E3 agonism confirmed in two-hybrid assay; inhibition, % at 3.98 µM; shares compounds with NR2E3 ag-1; CHO-S mammalian two-hybrid NR2E3-NCOR, luciferase luminescence; actives 51% (n = 2,300); AID 624378;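 active = average inhibition above a cutoff equal to the mean inhibition of all tested compounds plus one SD, cut at about 70% in these data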;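 note: 0% = DMSO in NR2E3 cells and 100% = DMSO in cells lacking NR2E3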
# GAL4-VP16 luc = counter-screen for NR2E3 agonists: GAL4-VP16 reporter inhibitors. shares compounds with NR2E3 ag-1. CHO-S GAL4-VP16 luciferase reporter, luminescence. inhibition, % at 3.98 µM. actives 29% (n = 2,300). AID 624379;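 active = mean inhibition above a cutoff equal to the average over all tested compounds plus one standard deviation, cut at about 70% in these data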;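 note: luciferase from a UAS reporter driven by GAL4-VP16 transactivation; 0% = DMSO with VP16-transfected cells and 100% = DMSO with cells lacking VP16; higher means less reporter light so more repression of VP16 activity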
# * = called active by the depositor; i = inactive; x = no result given.
SMILES,Rev-erbA mod,Neddyl block,NR2E3 ag-1,NR2E3 ag-2,PG9 binder,NR2E3 ag confirm,GAL4-VP16 luc
Cc1cc(N2CCNC[C@H]2C)ccc1N1CC[C@@H](O)C1,-0.1,x,x,x,-0.9,x,x
O=C(NCCN1CCC2(CC1)C(=O)NCN2c1ccccc1)c1cccc2c1-c1ccccc1C2=O,0.4,x,x,x,-2.3,x,x
O=[N+]([O-])c1ccc(N2CCOCC2)c2c1no[n+]2[O-],14.9,i,58.2,x,-3.6,59.4,56.4
CCOC(=O)[C@]12Cc3cc(Cl)ccc3[C@H]1N(C)C(=O)c1ccccc12,-3.4,i,-18.4,x,-0.8,x,x
CN(C)C(=S)SSC(=S)N(C)C,-6.5,i,94.7*,-0.6,-1.9,11.3,-3.4
CC(C)(C)c1cc(C=C(C#N)C#N)cc(C(C)(C)C)c1O,3.6,i,92.0*,-0.3,-2.1,86.3*,89.5*
CC1C2Cc3ccc(O)cc3C1(C)CCN2CC1CC1 (stereo unspecified),-1.8,x,x,x,0.6,x,x
O=[N+]([O-])c1ccc(N2CCCCC2)c2ncccc12,10.1,i,-43.8,2.3,-1.7,x,x
O=C1NC2C(=CC(O)C(O)C2O)c2cc3c(cc21)OCO3 (stereo unspecified),1.5,i,100.2*,x,0.1,100.5*,97.2*
O=C1Nc2ccccc2/C1=C/c1cnc[nH]1,3.5,i,47.6,-9.1,-10.4,25.8,-1.3
Cc1ccccc1N1C(=O)NC(=O)/C(=C/c2ccc(N3CCOCC3)o2)C1=O,16.8,i,21.8,2.0,-4.0,x,x
O=[N+]([O-])C(Br)(CO)CO,0.0,x,x,x,x,x,x
COc1ccc2c(c1)/C(=C/c1cnc[nH]1)C(=O)N2,0.7,i,80.8*,-10.8,-14.3,85.6*,24.9
COC(=O)C[C@]1(C(=O)OC)CN(C#N)N(c2ccc(Cl)cc2)C12c1ccccc1-c1ccccc12,3.1,i,88.6*,1.6,0.8,80.5*,21.1
CCOC(=O)C1=C(C(=O)OCC)C2(c3ccccc3)c3ccccc3C1(C)N2C (stereo unspecified),1.6,x,x,x,-0.8,x,x
COc1cc(C2c3cc4c(cc3CC3COC(=O)C32)OCO4)cc(OC)c1O (stereo unspecified),-1.6,i,30.4,x,-0.2,x,x
O=C1NC2C(=CC(O)C(O)C2O)c2cc3c(c(O)c21)OCO3 (stereo unspecified),0.4,i,101.5*,x,-0.5,100.4*,99.3*
O=C(NCCN1CCC2(CC1)C(=O)NCN2c1ccccc1)c1ccc(F)c(F)c1,5.8,x,x,x,-2.4,x,x
CCOC(=O)[C@]12Cc3cc(Cl)ccc3[C@H]1N(CC(=O)OC)C(=O)c1ccccc12,x,i,61.0,x,x,1.7,11.9
O=C1NC2C(O)C(O)C(O)C(O)C2c2cc3c(c(O)c21)OCO3 (stereo unspecified),7.1,i,98.8*,x,-0.1,98.5*,98.7*
CC1C(OC(=O)CCC(=O)NC(C)(C)CO)O[C@H]2OC3(C)CC[C@H]4[C@H](C)CCC1C24OO3 (stereo partly specified),1.9,i,97.2*,2.4,0.1,94.9*,74.8*
CN(Cc1cccc(-c2ccncc2)c1)C(=O)Oc1ccc([N+](=O)[O-])cc1,x,i,89.6*,x,x,80.8*,74.3*
O=C(NCCN1CCC2(CC1)C(=O)NCN2c1ccccc1)c1cccc(F)c1,2.7,x,x,x,1.2,x,x
CSCCC(c1nnnn1-c1ccc2c(c1)OCCO2)N1CCC(n2c(=O)[nH]c3ccccc32)CC1 (stereo unspecified),1.4,i,54.5,x,-3.5,30.2,5.9
OC1CN2CCC(O)C2C(O)C1O (stereo unspecified),-3.1,x,x,x,0.2,x,x
SMILES,Rev-erbA mod,Neddyl block,NR2E3 ag-1,NR2E3 ag-2,PG9 binder,NR2E3 ag confirm,GAL4-VP16 luc
CCOc1ccc(-c2c(C)n(-c3ccc(OCC)cc3)c3[n+]2CCCCC3)cc1,-2.5,i,63.9,1.1,-1.7,97.0*,60.2
Cc1c(NS(=O)(=O)c2ccccc2)ccc([N+](=O)[O-])c1Cl,2.9,i,84.6*,x,-0.1,95.6*,84.4*
CCCCCn1c(=O)c(C(=O)Nc2ccccn2)c(O)c2ccccc21,-0.7,i,-16.0,5.1,0.9,x,x
Cc1ccc2nc(-c3ccc(CN4CCC(n5c(=O)[nH]c6cc(Cl)ccc65)CC4)cc3)c(-c3ccccc3)nc2c1,-5.5,x,x,x,-0.3,x,x
Cc1cc(N2CCNC[C@H]2C)ccc1N1CCN[C@H](C)C1,-2.6,x,x,x,-0.7,x,x
O=C(O)C(Br)Br,6.5,x,x,x,0.9,x,x
CCOC(=O)[C@]12Cc3cc(Cl)ccc3[C@H]1N(C1CCCCC1)C(=O)c1ccccc12,x,i,64.7,x,x,96.5*,59.5
O=c1[nH]c2ccccc2n1C1CCN(C(c2ccccc2OC(F)(F)F)c2nnnn2-c2ccc3c(c2)OCCO3)CC1 (stereo unspecified),10.8,i,60.9,x,-2.3,53.8,14.3
CCC(=O)[C@@H](C)[C@@H](O)[C@H](C)C[C@@H](C)C1OC(=O)C[C@@]2(O)CC=C(C)C(O2)C(C)=CCCC[C@H](O[C@H]2C[C@@H](OC(N)=O)[C@H](O)[C@@H](C)O2)C=C[C@H](C)C[C@H]1C (stereo partly specified),x,i,93.4*,x,x,97.6*,84.1*
COC(=O)[C@]12OC[C@]34C([C@@H](O)[C@@H]1O)[C@]1(C)CC(=O)C(O)=C(C)[C@@H]1C[C@H]3OC(=O)[C@H](O)[C@@H]24 (stereo partly specified),1.5,i,63.4,2.0,-0.6,14.9,10.8
C[n+]1c(-c2ccccc2)c2cc(N)ccc2c2ccc(N)cc21,-21.8,i,13.5,-5.1,-17.5,x,x
CC(C)CC(NC(=O)CCCNC(=O)CCC(=O)OC1O[C@H]2OC3(C)CC[C@H]4[C@H](C)CCC(C1C)C24OO3)C(=O)O (stereo partly specified),2.5,i,93.9*,-3.1,0.2,91.1*,74.0*
CCN(CCNc1ccc([N+](=O)[O-])c2cccnc12)S(=O)(=O)c1ccccc1,2.0,i,-36.8,-0.3,0.9,x,x
COc1cccc(C(c2nnnn2-c2ccc3c(c2)OCCO3)N2CCC(n3c(=O)[nH]c4ccccc43)CC2)c1OC (stereo unspecified),-1.3,i,53.1,x,-2.0,21.2,24.5
C=C1CC2C(CC[C@]3(C)C(=O)CCC23)[C@@]2(C)C=CC(=O)C=C12 (stereo partly specified),-1.2,x,x,x,x,x,x
COc1ccc(Cc2cn(C)c(N)n2)cc1,2.1,x,x,x,x,x,x
O=c1[nH]c2ccccc2n1C1CCN(C(c2ccccc2)c2nnnn2-c2ccc3c(c2)OCCO3)CC1 (stereo unspecified),7.6,i,17.3,x,-0.4,x,x
O=[N+]([O-])c1ccc(N2CCOCC2)c2cccnc12,4.6,i,-9.4,-2.2,-2.1,x,x
